Assay results reported in ChEMBL document CHEMBL4732082, “Development of novel benzimidazole-derived neddylation inhibitors for suppressing tumor growth invitro and invivo” (Eur J Med Chem, 2021).

Columns and labels:
[1] = target: T1, NEDD8-activating enzyme E1 regulatory subunit (Homo sapiens) (UniProt Q13564); assay: Inhibition of NAE (unknown origin)-mediated neddylation assessed as suppression of cullin1-Nedd8 adduct formation at 25 uM preincubated for 10 mins followed by ATP addition and measured after 30 mins by immunoblot analysis relative to control; conditions: time 40.0 min
T1 sequence (whole entry): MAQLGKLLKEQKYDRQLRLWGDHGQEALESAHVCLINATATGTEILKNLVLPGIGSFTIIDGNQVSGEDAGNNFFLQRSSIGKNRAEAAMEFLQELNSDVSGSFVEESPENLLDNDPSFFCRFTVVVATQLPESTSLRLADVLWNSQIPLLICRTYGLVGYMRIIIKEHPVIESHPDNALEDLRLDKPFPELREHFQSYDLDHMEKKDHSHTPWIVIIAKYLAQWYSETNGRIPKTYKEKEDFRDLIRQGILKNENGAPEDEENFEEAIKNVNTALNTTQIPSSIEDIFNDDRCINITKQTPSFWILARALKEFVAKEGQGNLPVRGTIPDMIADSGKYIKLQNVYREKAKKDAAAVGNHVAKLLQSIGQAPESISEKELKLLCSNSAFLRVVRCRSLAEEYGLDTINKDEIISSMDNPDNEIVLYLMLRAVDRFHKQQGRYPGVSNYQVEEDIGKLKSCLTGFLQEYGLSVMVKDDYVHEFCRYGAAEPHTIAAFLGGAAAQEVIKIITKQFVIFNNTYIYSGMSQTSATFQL

[2] = tested on: A549; assay: Antiproliferative activity against human A549 cells assessed as inhibition of cell proliferation at 100 uM incubated for 48 hrs by CCK-8 assay relative to control; assay type: functional; parameters: scale not given: the % may be the effect or the level left
Outline: (§1)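 Cells from ATCC, passaged six times, grown in DMEM with 10% FBS and penicillin/streptomycin at 37 °C under 5% CO2. Seeded at 2500 cells/well, cultured overnight, treated 48 h, viability read by CCK-8. Run in triplicate; values are the mean of three experiments.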

[3] = target: T2, NEDD8-activating enzyme E1 catalytic subunit (Homo sapiens, UniProt Q8TBC4); assay: Inhibition of NAE (unknown origin)-mediated neddylation assessed as suppression of cullin1-Nedd8 adduct formation preincubated for 10 mins followed by ATP addition and measured after 30 mins by immunoblot analysis
T2 sequence (Q8TBC4 whole entry): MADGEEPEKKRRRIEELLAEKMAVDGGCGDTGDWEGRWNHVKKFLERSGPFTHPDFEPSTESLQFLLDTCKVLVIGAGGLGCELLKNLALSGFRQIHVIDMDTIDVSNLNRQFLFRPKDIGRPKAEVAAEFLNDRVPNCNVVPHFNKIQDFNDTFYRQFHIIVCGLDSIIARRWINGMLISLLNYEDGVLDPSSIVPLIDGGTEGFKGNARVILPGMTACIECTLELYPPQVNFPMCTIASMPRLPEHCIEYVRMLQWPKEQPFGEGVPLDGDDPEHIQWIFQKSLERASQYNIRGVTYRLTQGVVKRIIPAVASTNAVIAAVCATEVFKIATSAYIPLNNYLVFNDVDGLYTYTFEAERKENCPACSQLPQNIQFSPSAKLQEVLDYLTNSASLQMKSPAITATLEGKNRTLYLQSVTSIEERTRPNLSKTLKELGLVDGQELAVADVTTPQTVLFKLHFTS

[4] = tested on: A549; assay: Antiproliferative activity against human A549 cells incubated for 48 hrs by CCK-8 assay; assay type: functional, cell-based; conditions: A549, 48 h; outline: as §1
[5] = tested on: NCI-H1299; assay: Antiproliferative activity against human H1299 cells incubated for 48 hrs by CCK-8 assay; assay type: functional, cell-based; conditions: NCI-H1299, 48 h; outline: as §1
[6] = Cytotoxicity against human […] cells incubated for 48 hrs by CCK-8 assay; assay type: cell-based; outline: as §1
[7] = tested on: BEAS-2B; assay: Cytotoxicity against human BEAS-2B cells incubated for 48 hrs by CCK-8 assay; assay type: cell-based; outline: as §1

Compound | inhibition [1] | Activity [2] | also measured
CCOc1nc2cccc(C(=O)Nc3ccncc3)c2n1Cc1ccc(-c2ccccc2-c2nnn[nH]2)cc1 | 39.8% | 39.5% | 
CCOc1nc2cccc(C(=O)Nc3ccc4c(c3)OCO4)c2n1Cc1ccc(-c2ccccc2-c2nnn[nH]2)cc1 | 34.9% | 16.7% | 
CCOc1nc2cccc(C(=O)NCCc3ccc(Cl)cc3)c2n1Cc1ccc(-c2ccccc2-c2nnn[nH]2)cc1 | 47.6% | 36.2% | 
CCOc1nc2cccc(C(=O)NOCc3ccccc3)c2n1Cc1ccc(-c2ccccc2-c2nnn[nH]2)cc1 | 39.8% | 24.3% | 
CCOc1nc2cccc(C(=O)NCCc3cc(Cl)ccc3Cl)c2n1Cc1ccc(-c2ccccc2-c2nnn[nH]2)cc1 | 82.9% | 77.6% | IC50 [3]: 6.67 µM; IC50 [4]: 39.3 µM; IC50 [5]: 36.7 µM; IC50 [6]: 64.9 µM; IC50 [7]: 80.8 µM
CCOc1nc2cccc(C(=O)NCCc3cccc(OC)c3)c2n1Cc1ccc(-c2ccccc2-c2nnn[nH]2)cc1 | 43.6% | 57.7% | 
CCOc1nc2cccc(C(=O)NCCCNC3CCCCC3)c2n1Cc1ccc(-c2ccccc2-c2nnn[nH]2)cc1 | 29.4% | 11.2% | 
CCOc1nc2cccc(C(=O)NCCc3ccccc3)c2n1Cc1ccc(-c2ccccc2-c2nnn[nH]2)cc1 | 39.4% | 43.8% | 
CCOc1nc2cccc(C(=O)OC(C)OC(=O)OC3CCCCC3)c2n1Cc1ccc(-c2ccccc2-c2nn[nH]n2)cc1 (stereo not drawn) [CANDESARTAN CILEXETIL] | 87.8% | 69.2% | IC50 [4]: 65.9 µM; IC50 [6]: 82.7 µM; IC50 [7]: 79.8 µM
NS(=O)(=O)OC[C@@H]1C[C@@H](n2ccc3c(N[C@H]4CCc5ccccc54)ncnc32)C[C@@H]1O [PEVONEDISTAT] | 90.5% | 91.4% | IC50 [4]: 0.63 µM; IC50 [5]: 0.49 µM; IC50 [6]: 4.03 µM; IC50 [7]: 1.22 µM
CCOc1nc2cccc(C(=O)NCCCCc3ccccc3)c2n1Cc1ccc(-c2ccccc2-c2nnn[nH]2)cc1 | 64.6% | <20% | 
CCOc1nc2cccc(C(=O)NC3CC3)c2n1Cc1ccc(-c2ccccc2-c2nnn[nH]2)cc1 | 30.9% | 11.3% | 
CCOc1nc2cccc(C(=O)NCCc3ccc4c(c3)OCO4)c2n1Cc1ccc(-c2ccccc2-c2nnn[nH]2)cc1 | 35.7% | 14.2% | 
CCOc1nc2cccc(C(=O)NCCc3ccc(F)cc3F)c2n1Cc1ccc(-c2ccccc2-c2nnn[nH]2)cc1 | 35.8% | 12.5% | 
CCOc1nc2cccc(C(=O)Nc3ccc(OC)cc3)c2n1Cc1ccc(-c2ccccc2-c2nnn[nH]2)cc1 | 25.8% | 10.5% | 
CCOC(=O)CNC(=O)c1cccc2nc(OCC)n(Cc3ccc(-c4ccccc4-c4nnn[nH]4)cc3)c12 | 46.5% | 32.7% | 
CCOc1nc2cccc(C(=O)NCCc3ccc(Br)cc3)c2n1Cc1ccc(-c2ccccc2-c2nnn[nH]2)cc1 | 66.1% | 51.4% | 
CCOc1nc2cccc(C(=O)NCc3ccco3)c2n1Cc1ccc(-c2ccccc2-c2nnn[nH]2)cc1 | 37.5% | 18.9% | 
CCOc1nc2cccc(C(=O)OC(C)OC(=O)OC3CCCCC3)c2n1Cc1ccc(-c2ccccc2)cc1 (stereo not drawn) | 29.5% | 34.2% | 
CCOc1nc2cccc(C(=O)OC(C)OC(=O)OC3CCCCC3)c2n1Cc1ccc(-c2ccccc2-c2noc(=O)[nH]2)cc1 (stereo not drawn) | 34.2% | 14.6% | 
CCOc1nc2cccc(C(=O)NCCc3c[nH]c4ccccc34)c2n1Cc1ccc(-c2ccccc2-c2nnn[nH]2)cc1 | 74.7% | 71.6% | IC50 [3]: 9.94 µM; IC50 [4]: 19.1 µM; IC50 [5]: 18.2 µM; IC50 [6]: 44.7 µM; IC50 [7]: 37.9 µM

Second part, led by results:

inhibition [1] | Compound | Activity [2] | also measured
48.9% | CCOc1nc2cccc(C(=O)NCc3ccccc3)c2n1Cc1ccc(-c2ccccc2-c2nnn[nH]2)cc1 | 54.5% | 
43.2% | CCOc1nc2ccc(C(=O)OC(C)OC(=O)OC3CCCCC3)cc2n1Cc1ccc(-c2ccccc2-c2nnn[nH]2)cc1 (stereo not drawn) | 56.9% | 
41.2% | CCOc1nc2cccc(C(=O)OC(C)OC(=O)OC3CCCCC3)c2n1Cc1ccc(-c2ccccc2-c2nnnn2C)cc1 (stereo not drawn) | 16.8% | 
47.5% | CCOc1nc2cccc(C(=O)NCCc3ccc([N+](=O)[O-])cc3)c2n1Cc1ccc(-c2ccccc2-c2nnn[nH]2)cc1 | 53.5% | 
34.6% | CCOc1nc2cccc(C(=O)Nc3ccccc3)c2n1Cc1ccc(-c2ccccc2-c2nnn[nH]2)cc1 | 13.1% | 
35.7% | CCOc1nc2cccc(C(=O)NC(c3ccccc3)c3ccccc3)c2n1Cc1ccc(-c2ccccc2-c2nnn[nH]2)cc1 | 31.6% | 
47.9% | CCOc1nc2cccc(C(=O)NCc3ccc4c(c3)OCO4)c2n1Cc1ccc(-c2ccccc2-c2nnn[nH]2)cc1 | 53.19% | 
86.7% | CCOc1nc2cccc(C(=O)NCCc3c(Cl)cccc3Cl)c2n1Cc1ccc(-c2ccccc2-c2nnn[nH]2)cc1 | 45.5% | 
29.5% | CCOc1nc2cccc(C(=O)NCCCN(C)C)c2n1Cc1ccc(-c2ccccc2-c2nnn[nH]2)cc1 | 9.8% | 
57.4% | CCOc1nc2cccc(C(=O)NCCc3ccccc3Cl)c2n1Cc1ccc(-c2ccccc2-c2nnn[nH]2)cc1 | 36.6% | 
28.6% | CCOc1nc2cccc(C(=O)N[C@H]3CC[C@H](C(=O)OC)CC3)c2n1Cc1ccc(-c2ccccc2-c2nnn[nH]2)cc1 | 9.2% | 
27.9% | CCOc1nc2cccc(C(=O)NCCCOC)c2n1Cc1ccc(-c2ccccc2-c2nnn[nH]2)cc1 | 10.1% | 
32.1% | CCOc1nc2cccc(C(=O)NCCc3ccc(C)cc3)c2n1Cc1ccc(-c2ccccc2-c2nnn[nH]2)cc1 | 15.7% | 
45.3% | CCOc1nc2cccc(C(=O)Nc3ccc(F)cc3)c2n1Cc1ccc(-c2ccccc2-c2nnn[nH]2)cc1 | 66.3% | 
36.8% | CCOc1nc2cccc(C(=O)NC3CCCCC3)c2n1Cc1ccc(-c2ccccc2-c2nnn[nH]2)cc1 | 12.1% | 
18.9% | CCOc1nc2ccccc2n1Cc1ccc(-c2ccccc2-c2nn[nH]n2)cc1 | 9.5% | 
39.7% | CCOc1nc2cccc(C(=O)NC3CCCC3)c2n1Cc1ccc(-c2ccccc2-c2nnn[nH]2)cc1 | 11.9% | 
38.1% | CCOc1nc2cccc(C(=O)NCc3ccc(F)cc3)c2n1Cc1ccc(-c2ccccc2-c2nnn[nH]2)cc1 | 35.4% | 
32.6% | CCCC(=O)N(Cc1ccc(-c2ccccc2-c2nnn[nH]2)cc1)c1ccccc1C(=O)OC(C)OC(=O)OC1CCCCC1 (stereo not drawn) | 15.2% | 
32.6% | CCCNC(=O)c1cccc2nc(OCC)n(Cc3ccc(-c4ccccc4-c4nnn[nH]4)cc3)c12 | 12.5% | 
60.9% | CCOc1nc2cccc(C(=O)Nc3ccc(S(N)(=O)=O)cc3)c2n1Cc1ccc(-c2ccccc2-c2nnn[nH]2)cc1 | 54.4% | 
44.7% | CCOc1nc2cc(C(=O)OC(C)OC(=O)OC3CCCCC3)ccc2n1Cc1ccc(-c2ccccc2-c2nnn[nH]2)cc1 (stereo not drawn) | 33.3% | 
